Reference: ChEMBL document CHEMBL4402567, “Structure-Activity Relationship Studies on Diversified Salicylamide Derivatives as Potent Inhibitors of Human Adenovirus Infection” (J Med Chem, 2020)
The source made the active and inactive calls. No cut-off for these calls is given here.

Experiments:
Human adenovirus 5 [1] = test: Antiviral activity against Human adenovirus 5 infected in human A549 cells assessed as inhibition of viral DNA replication by measuring number of viral DNA copies at 20 uM after 24 hrs by RT-qPCR analysis (reference value: 100 +/- 1.55%); format: functional; parameters: scale not given: the % may be the effect or the level left
Human adenovirus 5 [2] = test: Antiviral activity against Human adenovirus 5 infected in 293beta5 cells assessed as inhibition of plaque formation incubated for 7 days by GFP reporter gene assay; format: functional, organism-based; conditions: Human mastadenovirus C, 293beta5, 168 h
Procedure, shortened: (§1)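 HAdV5-GFP plaque assay in 293β5 cells at low MOI. Inhibition is expressed as percent of the infected control, with single-dose screening at 10 μM. Compounds giving >90% inhibition went on to IC50 determination. Values are means ± SD of triplicate samples from three independent experiments.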

[3] = Cytotoxicity against human A549 cells assessed as reduction in cell viability after 48 hrs by alamar blue assay; format: cell-based
[4] = Selectivity index, ratio of CC50 for cytotoxicity against human A549 cells to IC50 for antiviral activity against Human adenovirus 5 infected in 293beta5 cells assessed as inhibition of plaque formation after 7 days; format: toxicity, cell-based; conditions: read-out: Ratio CC50/IC50
Human adenovirus 5 [5] = test: Antiviral activity against Human adenovirus 5 infected in 293beta5 cells assessed as inhibition of plaque formation at 10 uM incubated for 7 days by GFP reporter gene assay relative to control; format: functional; conditions: Human mastadenovirus C, 293beta5, 168 h; procedure, shortened: as §1
Human adenovirus 5 [6] = test: Antiviral activity against Human adenovirus 5 infected in 293beta5 cells assessed as reduction in inhibition of viral replication at 10 uM preincubated for 60 mins followed by viral infection by GFP reporter gene assay; format: functional, organism-based
Human adenovirus 5 [7] = test: Antiviral activity against Human adenovirus 5 infected in human A549 cells assessed as inhibition of viral entry after 48 hrs by GFP reporter gene based assay; format: functional, organism-based; conditions: Human mastadenovirus C, A549, 48 h
Procedure, shortened: (§2)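 Entry assay in A549 epithelial cells infected with HAdV5-GFP at high MOI, with compound present throughout and 48 h incubation. GFP expression is the read-out.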

Human adenovirus 5 [8] = test: Antiviral activity against Human adenovirus 5 infected in human A549 cells assessed as fold reduction in virus yield at 20 uM after 48 hrs endpoint dilution method relative to control; format: functional
Human adenovirus 5 [9] = test: Antiviral activity against Human adenovirus 5 infected in 293beta5 cells assessed as inhibition of viral replication at 10 uM after 20 mins post infection by GFP reporter gene assay relative to control; format: functional; conditions: Human mastadenovirus C, 293beta5, 20 min
Human adenovirus 5 [10] = test: Antiviral activity against Human adenovirus 5 infected in human A549 cells asssessed as inhibition of viral entry by measuring nuclear-associated viral genome level at 20 uM after 45 mins by RT-PCR analysis (reference value: 100.24 +/- 2.77%); format: functional; parameters: scale not given: the % may be the effect or the level left
Procedure, shortened: (§3)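 Nuclear HAdV genome levels in treated cells were quantified at 45 min post-infection and compared with DMSO-treated cells. […] Bars are means ± SD of triplicate samples.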

Human adenovirus 5 [11] = test: Antiviral activity against Human adenovirus 5 infected in 293beta5 cells assessed as inhibition of viral infection at 5 uM measured after 20 to 40 mins post infection by GFP reporter gene assay relative to control; format: functional; parameters: scale not given: the % may be the effect or the level left
Human adenovirus 5 [12] = test: Antiviral activity against Human adenovirus 5 infected in human A549 cells assessed as inhibition of viral DNA replication by measuring number of viral DNA copies at 2 uM after 24 hrs by RT-qPCR analysis (reference value: 100 +/- 1.55%); format: functional; parameters: scale not given: the % may be the effect or the level left
Human adenovirus 5 [13] = test: Antiviral activity against Human adenovirus 5 infected in human A549 cells asssessed as inhibition of viral entry by measuring nuclear-associated viral genome level at 2 uM after 45 mins by RT-PCR analysis (reference value: 100.24 +/- 2.77%); format: functional; parameters: scale not given: the % may be the effect or the level left; procedure, shortened: as §3
Human adenovirus 5 [14] = test: Antiviral activity against Human adenovirus 5 infected in human A549 cells assessed as fold reduction in virus yield at 2 uM after 48 hrs endpoint dilution method relative to control; format: functional
Human adenovirus 5 [15] = test: Antiviral activity against Human adenovirus 5 infected in human A549 cells assessed as inhibition of viral entry at 50 uM after 48 hrs by GFP reporter gene based assay relative to control; format: functional; conditions: Human mastadenovirus C, A549, 48 h; procedure, shortened: as §2
Human adenovirus 5 [16] = test: Antiviral activity against Human adenovirus 5 infected in human A549 cells asssessed as inhibition of viral entry by measuring nuclear-associated viral genome level at 50 uM after 45 mins by RT-PCR analysis (reference value: 100.24 +/- 2.77%); format: functional; parameters: scale not given: the % may be the effect or the level left; procedure, shortened: as §3
Human adenovirus 5 [17] = test: Antiviral activity against Human adenovirus 5 infected in human A549 cells assessed as inhibition of viral DNA replication by measuring number of viral DNA copies at 50 uM after 24 hrs by RT-qPCR analysis (reference value: 100 +/- 1.55%); format: functional; parameters: scale not given: the % may be the effect or the level left
Human adenovirus 5 [18] = test: Antiviral activity against Human adenovirus 5 infected in human A549 cells assessed as fold reduction in virus yield at 50 uM after 48 hrs endpoint dilution method relative to control; format: functional
Human adenovirus 5 [19] = test: Antiviral activity against Human adenovirus 5 infected in 293beta5 cells assessed as inhibition of viral infection at 10 uM preincubated for 60 mins followed by viral infection by GFP reporter gene assay relative to control; format: functional; conditions: Human mastadenovirus C
Human adenovirus 5 [20] = test: Antiviral activity against Human adenovirus 5 infected in 293beta5 cells assessed as inhibition of viral infection at 10 uM measured after 2 hrs post infection by GFP reporter gene assay relative to control; format: functional; conditions: Human mastadenovirus C, 293beta5, 2 h
Human adenovirus 5 [21] = test: Antiviral activity against Human adenovirus 5 infected in 293beta5 cells assessed as inhibition of viral infection at 10 uM measured after 5 to 10 mins post infection by GFP reporter gene assay relative to control; format: functional; parameters: scale not given: the % may be the effect or the level left
Human adenovirus 5 [22] = test: Antiviral activity against Human adenovirus 5 infected in human A549 cells assessed as fold reduction in virus yield at 10 uM after 48 hrs endpoint dilution method relative to control; format: functional
Human adenovirus 5 [23] = test: Antiviral activity against Human adenovirus 5 infected in human A549 cells asssessed as inhibition of viral entry by measuring nuclear-associated viral genome level at 10 uM after 45 mins by RT-PCR analysis (reference value: 100.24 +/- 2.77%); format: functional; parameters: scale not given: the % may be the effect or the level left; procedure, shortened: as §3
Human adenovirus 5 [24] = test: Antiviral activity against Human adenovirus 5 infected in human A549 cells assessed as inhibition of viral DNA replication by measuring number of viral DNA copies at 10 uM after 24 hrs by RT-qPCR analysis (reference value: 100 +/- 1.55%); format: functional; parameters: scale not given: the % may be the effect or the level left

Row | IC50 (Human adenovirus 5 [2]) [µM] | IC50 (Human adenovirus 5 [7]) [µM] | Compound | CC50 at 48 h [3] [µM] | selectivity ratio at 168 h [4] | inhibition at 10 µM (Human adenovirus 5 [5]) [%] | inhibition at 50 µM (Human adenovirus 5 [15]) [%] | also measured
1 | 0.3 | 9.7 | O=C(N[C@H](Cc1ccccc1)C(=O)Nc1ccc([N+](=O)[O-])cc1Cl)c1cc(Cl)ccc1O | 77.9 | 260 | 100 | – | Activity (Human adenovirus 5 [1]): 25.78%; Activity (Human adenovirus 5 [6]): Active; fold change (FC) (Human adenovirus 5 [8]): 528; inhibition at 10 µM (Human adenovirus 5 [9]): 50%; Activity (Human adenovirus 5 [10]): 32.21%
2 | 0.68 | 1.38 | CC(C)[C@H](NC(=O)c1cc(Cl)ccc1NS(C)(=O)=O)C(=O)Nc1ccc([N+](=O)[O-])cc1Cl | 174 | 256 | 99.1 | 99.1 | Activity (Human adenovirus 5 [16]): 16.68%; Activity (Human adenovirus 5 [17]): 4.56%; fold change (FC) (Human adenovirus 5 [18]): 1; inhibition at 10 µM (Human adenovirus 5 [19]): > 50%; inhibition at 10 µM (Human adenovirus 5 [20]): > 50%
3 | 0.08 | 1.67 | O=C(Nc1ccc(C(F)(F)F)cc1Cl)c1cc(Cl)ccc1O | – | – | 100 | 100 | Activity (Human adenovirus 5 [21]): 20%; fold change (FC) (Human adenovirus 5 [22]): 175; Activity (Human adenovirus 5 [23]): 46.53%; Activity (Human adenovirus 5 [24]): 27.03%

Row | Compound | IC50 (Human adenovirus 5 [2]) [µM] | IC50 (Human adenovirus 5 [7]) [µM] | CC50 at 48 h [3] [µM] | selectivity ratio at 168 h [4] | inhibition at 10 µM (Human adenovirus 5 [5]) [%] | inhibition at 50 µM (Human adenovirus 5 [15]) [%] | also measured
4 | O=C(Nc1ccc([N+](=O)[O-])cc1F)c1cc(Cl)ccc1O | 0.05 | 1.57 | 10.9 | 218 | – | – | Activity (Human adenovirus 5 [11]): 34%; Activity (Human adenovirus 5 [12]): 75.85%; Activity (Human adenovirus 5 [13]): 57.6%; fold change (FC) (Human adenovirus 5 [14]): 1.8
